Screening results deposited in PubChem by several laboratories.
XBP1 UPR activ = adaptive UPR (XBP1) activation | 0.33% of 330,000 active | AID 463104 | CHO-XBP1 luciferase reporter, IRE1-XBP1 UPR activation, luminescence; percent of tunicamycin response, DMSO as zero | activation, % at 20 µM;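 active means versus positive control, 20 µM dose yields 30% or more activation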;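 further: 100% = tunicamycin at 10 µg/mL and 0% = DMSO only wells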
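Material: CHO-XBP1 cells stably carrying IRE1-XBP1-driven luciferase reporter / Amount: 1000 cells per well / Compound: 20 µM, 1% DMSO / Times: 6 h treatment, 37 °C / Detection: luciferase luminescence / Measure: % activation of reporter signal versus tunicamycin and DMSO controls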
CHOP inh = CHOP inhibition in unfolded protein response | CHO-K1 CHOP-promoter luciferase, tunicamycin-induced, 15-18 h | inhibition, % at 10 µM | 3.8% of 220,000 active;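 active means compounds that reduced the stress-induced luciferase reporter signal by more than about 70% of percent inhibition, limit read from the data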;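 further: 0% = tunicamycin plus vehicle and 100% = wells without tunicamycin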
Bfl-1 A1 inh = inhibitors of the anti-apoptotic protein A1, read as caspase activation; MEF A1-2A-BIM cells, Caspase-Glo 3/7 luminescence, 3 h; percent of clofoctol response, vehicle zero; 0.066% of 330,000 active; caspase activation, % (test concentration not listed);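 active means over half of replicate activation scores above 10%, or exactly half above 10 with the replicate mean above 10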
UPR CHOP act = apoptotic UPR (CHOP) activation; AID 449763; activation, % at 10 µM; 0.34% of 330,000 active; CHO-CHOP luciferase reporter, luminescence; percent of tunicamycin response over DMSO baseline;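 active means at 10 µM dose, activation of 40% or more, normalized to positive control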;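 further: 100% = tunicamycin at 10 µg/mL and 0% = DMSO alone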
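Test system: CHO-CHOP cells, stable luciferase reporter of PERK-eIF2a-CHOP signalling | Quantity: 500 CHO-CHOP cells per well | Buffer or medium: F12 plus 10% serum | Compound dosing: 10 µM single point, 0.5% DMSO | Schedule: 6 h compound treatment, 37 °C | Signal: Luciferase luminescence | Control set: Tunicamycin high control, DMSO low control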
* = called active by the depositor. Shown is part of a subset that was picked to be rich in hits.

Screening CC1CCc2nc(NC(=O)Nc3ccc4c(c3)OCO4)sc2C1 (stereo not drawn) returned XBP1 UPR activ 4, CHOP inh 84*, Bfl-1 A1 inh -1 and UPR CHOP act 7.
For O=C(CN1CCOCC1)Nc1ccc(-c2nc3ccccc3[nH]2)cc1 the results were XBP1 UPR activ 3, CHOP inh 1, Bfl-1 A1 inh -2 and UPR CHOP act 2.
`Cc1nn(Cc2c(Cl)cccc2Cl)c(C)c1NC(=O)c1cnn2c(C(F)F)cc(-c3ccccc3)nc12` gave XBP1 UPR activ 11, CHOP inh 52, Bfl-1 A1 inh 1 and UPR CHOP act 16.
Screening CCOc1ccc2[nH]c(=O)c(CN(Cc3cccs3)Cc3nnnn3C(C)(C)C)cc2c1 returned XBP1 UPR activ -1, CHOP inh 96*, Bfl-1 A1 inh 0 and UPR CHOP act 0.
Screening O=[N+]([O-])c1ccccc1N/N=C/c1cccc(O)c1O returned XBP1 UPR activ -1, CHOP inh 71*, Bfl-1 A1 inh -8 and UPR CHOP act 11.
`COc1cc(/C=c2\s/c(=C(/C#N)C(=O)N3CCCC3)n(-c3ccccc3)c2=O)ccc1O` gave XBP1 UPR activ 7, CHOP inh 95*, Bfl-1 A1 inh 0 and UPR CHOP act 7.
C=CCOc1ccc(/C=C2\SC(=S)N(C(C(=O)O)c3ccccc3)C2=O)cc1 (stereo not drawn) was read as CHOP inh 90*.
For Cc1cc(C)cc(C(=O)O/N=C(\N)c2ccc(Br)cc2)c1 the results were XBP1 UPR activ 0, CHOP inh 72*, Bfl-1 A1 inh 0 and UPR CHOP act 5.
Screening COc1ccc(C(=O)Nc2cccc(-c3nnc(-c4ccco4)o3)c2)cc1 returned XBP1 UPR activ 2, CHOP inh 72*, Bfl-1 A1 inh -1 and UPR CHOP act 4.
For CC(C)CC(=O)Nc1cccc2c1C(=O)N(c1ccccc1)C2=O the results were XBP1 UPR activ -1, CHOP inh 19, Bfl-1 A1 inh 1 and UPR CHOP act 0.
`COc1cccc(CN2C(=O)C(C)N(C(=O)c3ccccc3)c3ccccc32)c1` (stereo not drawn) gave XBP1 UPR activ -1, Bfl-1 A1 inh 0 and UPR CHOP act 0.
CC1Cc2nc(SCC(=O)Nc3ccc(F)cc3)n(C)c(=O)c2S1 (stereo not drawn) was read as XBP1 UPR activ -1, CHOP inh 21, Bfl-1 A1 inh 0 and UPR CHOP act -3.
`Cc1ccc2nc(Nc3nc(CSc4nnnn4-c4ccccc4)cc(=O)[nH]3)nc(C)c2c1` gave XBP1 UPR activ 1, CHOP inh 42 and UPR CHOP act 2.
For O=C(CCl)N1N=C(c2ccco2)CC1c1cccs1 (stereo not drawn) the results were CHOP inh 90* and Bfl-1 A1 inh 0.
For CCc1c(C)nc(N2CCN(c3ccccc3)CC2)[nH]c1=O the results were XBP1 UPR activ 0, Bfl-1 A1 inh 1 and UPR CHOP act 1.
CNC(=S)N=Nc1c(O)[nH]c2ccc(C(C)C)cc12 was read as CHOP inh 93* and Bfl-1 A1 inh 2.
CCC(=O)n1nc(-c2ccccc2)nc1N was read as XBP1 UPR activ 1, CHOP inh -10, Bfl-1 A1 inh 0 and UPR CHOP act -3.
CC1CCCC(NC(=S)NC(=O)c2ccccc2Br)C1C (stereo not drawn) was read as XBP1 UPR activ -2, CHOP inh 89*, Bfl-1 A1 inh 0 and UPR CHOP act -1.
For CCN(CC)C(=S)SSC(=S)N(CC)CC the results were XBP1 UPR activ -3, CHOP inh 1, Bfl-1 A1 inh 0 and UPR CHOP act 158*.
`Cc1onc(-c2ccccc2)c1C(=O)Nc1nc2c(s1)CCCC2` gave XBP1 UPR activ 0, CHOP inh -23, Bfl-1 A1 inh 0 and UPR CHOP act 5.
For C[C@H](CO)N1C[C@H](C)[C@@H](CN(C)S(=O)(=O)c2ccccc2)Oc2ccc(NC(=O)Nc3ccc4c(c3)OCO4)cc2C1=O the results were XBP1 UPR activ -1, Bfl-1 A1 inh 1 and UPR CHOP act -1.
CCN(CC)c1ccc(NC(=O)Nc2cccc3ccccc23)cc1 was read as XBP1 UPR activ 1, Bfl-1 A1 inh -1 and UPR CHOP act 6.
CCc1cc2c3c(c(=O)oc2cc1OC(C)C(=O)O)CCCC3 (stereo not drawn) was read as XBP1 UPR activ -2, Bfl-1 A1 inh 0 and UPR CHOP act 1.
Screening CC1CCCCN1CC(O)COCc1ccc(Cl)cc1 (stereo not drawn) returned XBP1 UPR activ 0, Bfl-1 A1 inh 0 and UPR CHOP act 0.
For Clc1cccc(C2CCN(Cc3nc(COc4ccccc4)no3)C2)c1 (stereo not drawn) the results were XBP1 UPR activ 1, CHOP inh 4, Bfl-1 A1 inh 0 and UPR CHOP act 0.
Screening Cc1cc(C)nc(NS(=O)(=O)c2ccc(N/C=C/C(=O)c3ccc(Cl)c(Cl)c3)cc2)n1 returned XBP1 UPR activ -2, CHOP inh 80*, Bfl-1 A1 inh 0 and UPR CHOP act 0.
CCCc1ccc(/C=C2\C(=O)c3ccccc3C(O)=C2C(=O)OCC)cc1 was read as XBP1 UPR activ 4, CHOP inh 86*, Bfl-1 A1 inh 1 and UPR CHOP act 11.
For O=C(Nc1ccc2oc(-c3ccccc3)nc2c1)c1ccccc1F the results were XBP1 UPR activ 3, CHOP inh -7, Bfl-1 A1 inh 0 and UPR CHOP act 5.
Cc1ccsc1/C=N/NC(=O)Cc1ccc(Cl)cc1 was read as XBP1 UPR activ 0, CHOP inh 35, Bfl-1 A1 inh 0 and UPR CHOP act -1.
Cc1ccc(-c2cc(C(F)F)n3ncc(C(=O)Nc4c(C)nn(Cc5c(Cl)cccc5Cl)c4C)c3n2)cc1 was read as XBP1 UPR activ 28, CHOP inh 91*, Bfl-1 A1 inh 1 and UPR CHOP act 23.
For COc1cc2[nH]c(=O)n(CCC(=O)N3CCN(c4cccc(C)c4C)CC3)c(=O)c2cc1OC the results were XBP1 UPR activ 2, CHOP inh 93*, Bfl-1 A1 inh 0 and UPR CHOP act 0.
`CN(CC(=O)Nc1ccc(Cl)cc1F)C1CCS(=O)(=O)C1` (stereo not drawn) gave XBP1 UPR activ -1, Bfl-1 A1 inh 1 and UPR CHOP act 0.
COc1cccc(NC(=O)Nc2ccc(Cc3ccncc3)cc2)c1 was read as XBP1 UPR activ -1, CHOP inh 70*, Bfl-1 A1 inh 0 and UPR CHOP act 1.
Screening COc1cc(NC(=O)c2cc(C3CC3)on2)c(OC)cc1Cl returned XBP1 UPR activ -4, CHOP inh 84*, Bfl-1 A1 inh 2 and UPR CHOP act -2.
Screening O=C(CSc1nnc(-c2cccnc2)o1)Nc1cccc(F)c1 returned XBP1 UPR activ 0, Bfl-1 A1 inh 0 and UPR CHOP act 4.
Screening CCOc1ccc(S(=O)(=O)NCCC(=O)Nc2cccc(C(=O)OC)c2)cc1 returned XBP1 UPR activ -3, Bfl-1 A1 inh 1 and UPR CHOP act 0.
O=c1c2cc(N3CCOCC3)ccc2[nH]c(=S)n1Cc1ccc(Cl)cc1 was read as XBP1 UPR activ 0, CHOP inh 70*, Bfl-1 A1 inh 0 and UPR CHOP act 4.
For CCc1ccc(NC(=O)CSc2nc3cc(C(=O)OC)ccc3c(=O)n2CC2CCCO2)cc1 (stereo not drawn) the results were XBP1 UPR activ 6, CHOP inh 94*, Bfl-1 A1 inh 1 and UPR CHOP act 1.
